Values joined by “and” are separate entries in the source; they are usually repeats but may differ in a detail not shown here. Identical values can stand only once.
What was measured:
[1] = target: T1, Muscarinic acetylcholine receptor M3 (Rattus norvegicus, UniProt P08483); assay: Binding affinity to Muscarinic acetylcholine receptor M3 by measuring its ability to displace [3H]N-methylscopolamine binding in rat submandibulary gland
Summary of the method: (§1)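 Rat submandibulary gland membranes prepared in Na+/Mg2+ HEPES buffer pH 7.4. Incubated 45 min at 30 °C with 0.3 nM [3H]-N-methylscopolamine and test compound (10 nM–10 mM). Nonspecific binding defined with 1 μM (±)-QNB. Pellet obtained by centrifugation and counted by scintillation. Triplicate determinations. Ki derived from IC50 by Cheng–Prusoff.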

[2] = target: Muscarinic receptor M1 and M2 (Rattus norvegicus) (UniProt P08482+P10980); assay: Inhibitory selectivity for Muscarinic receptors M2 and M1; assay type: protein assay
Muscarinic receptor M1 and M2 (Rattus norvegicus), sequence (P08482 whole entry, looked up, one chain of several): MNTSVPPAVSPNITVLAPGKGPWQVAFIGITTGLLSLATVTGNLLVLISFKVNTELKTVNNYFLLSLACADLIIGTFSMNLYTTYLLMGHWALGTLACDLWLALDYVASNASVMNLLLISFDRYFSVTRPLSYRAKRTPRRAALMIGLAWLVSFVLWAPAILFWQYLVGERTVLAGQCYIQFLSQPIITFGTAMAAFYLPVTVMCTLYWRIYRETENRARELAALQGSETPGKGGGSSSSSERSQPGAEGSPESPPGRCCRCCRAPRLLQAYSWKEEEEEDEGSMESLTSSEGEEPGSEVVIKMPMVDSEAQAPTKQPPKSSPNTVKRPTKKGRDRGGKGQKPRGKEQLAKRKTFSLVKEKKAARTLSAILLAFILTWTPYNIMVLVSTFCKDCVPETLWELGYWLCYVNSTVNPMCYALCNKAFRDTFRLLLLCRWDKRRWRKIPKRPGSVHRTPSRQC
Summary of the method: (§2)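 Ratios of Ki values from rat tissue displacement binding. M1 used cerebral cortex with 0.5 nM [3H]pirenzepine. M2 used heart ventricle and M3 used submandibulary gland, both with 0.3 nM [3H]-N-methylscopolamine. All incubations ran 45 min at 30 °C with test compound at 10 nM–10 mM. Ki obtained by Cheng–Prusoff. Three independent experiments.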

Oryctolagus cuniculus = species on record: Oryctolagus cuniculus; assay: Concentration required to relax phenylephrine-precontracted aortic rings by 50% in endothelium denuded rabbit aorta; conditions: read-out: ED50 (the source's name)
[3] = Inhibitory selectivity for Muscarinic receptors M3 and M1; summary of the method: as §2
[4] = target: Muscarinic receptor M2 and M3 (Rattus norvegicus) (UniProt P08483+P10980); assay: Inhibitory selectivity for Muscarinic receptors M3 and M2; assay type: protein assay; summary of the method: as §2
Muscarinic receptor M2 and M3 (Rattus norvegicus), sequence (P08483 whole entry, looked up, one chain of several): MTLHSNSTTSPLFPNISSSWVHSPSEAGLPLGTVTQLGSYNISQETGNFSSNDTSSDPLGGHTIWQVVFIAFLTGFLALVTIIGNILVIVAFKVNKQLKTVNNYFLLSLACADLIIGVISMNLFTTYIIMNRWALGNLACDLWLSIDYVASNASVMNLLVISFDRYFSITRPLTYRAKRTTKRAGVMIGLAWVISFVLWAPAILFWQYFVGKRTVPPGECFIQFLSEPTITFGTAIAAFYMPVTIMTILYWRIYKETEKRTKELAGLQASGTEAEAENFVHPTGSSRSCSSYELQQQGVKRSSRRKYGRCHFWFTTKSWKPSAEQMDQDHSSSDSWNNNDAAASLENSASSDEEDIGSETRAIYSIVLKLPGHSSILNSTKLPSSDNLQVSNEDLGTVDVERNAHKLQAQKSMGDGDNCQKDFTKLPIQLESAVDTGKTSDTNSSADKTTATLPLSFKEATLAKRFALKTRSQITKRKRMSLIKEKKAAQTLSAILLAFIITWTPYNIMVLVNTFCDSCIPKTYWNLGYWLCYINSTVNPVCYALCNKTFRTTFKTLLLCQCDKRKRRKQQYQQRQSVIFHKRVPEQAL

[5] = target: T2, Muscarinic acetylcholine receptor M2 (Rattus norvegicus, UniProt P10980); assay: Binding affinity to Muscarinic acetylcholine receptor M2 by measuring its ability to displace [3H]N-methylscopolamine binding in rat heart
T2 sequence (P10980 whole entry): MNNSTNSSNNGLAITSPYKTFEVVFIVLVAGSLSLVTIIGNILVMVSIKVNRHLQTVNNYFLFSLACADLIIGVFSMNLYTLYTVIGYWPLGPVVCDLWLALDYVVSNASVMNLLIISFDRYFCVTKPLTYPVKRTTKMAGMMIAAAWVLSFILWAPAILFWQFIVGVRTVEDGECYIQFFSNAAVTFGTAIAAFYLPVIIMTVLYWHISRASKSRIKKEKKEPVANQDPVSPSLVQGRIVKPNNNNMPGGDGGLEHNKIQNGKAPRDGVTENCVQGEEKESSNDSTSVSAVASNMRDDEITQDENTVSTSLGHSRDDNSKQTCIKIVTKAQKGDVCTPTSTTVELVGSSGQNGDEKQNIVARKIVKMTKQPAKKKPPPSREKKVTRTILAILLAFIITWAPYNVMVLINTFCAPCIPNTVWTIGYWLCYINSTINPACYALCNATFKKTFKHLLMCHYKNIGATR
Summary of the method: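 Rat heart ventricle membranes, homogenized in sucrose/TRIS and washed in Na+/Mg2+ HEPES buffer pH 7.4. Nonspecific binding defined with 1 μM (±)-QNB. Bound ligand separated by centrifugation and counted by scintillation. Triplicate determinations. Ki derived from IC50 by Cheng–Prusoff.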

Rattus norvegicus = species on record: Rattus norvegicus; assay: Concentration required to relax phenylephrine-precontracted aortic rings by 50% in endothelium intact rat aorta; assay type: functional; conditions: read-out: ED50 (the source's name)
Summary of the method: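 Endothelium-intact rat aortic rings equilibrated 60 min at 37 °C under 95% O2/5% CO2. Endothelium confirmed by relaxation to 10^-6 M ACh. After washout, rings precontracted with 10^-7 M phenylephrine. Test compound added cumulatively (10^-6–10^-4 M) at 2-min intervals. Each ring used once. ED50 taken from percent phenylephrine response versus concentration.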

[6] = target: T1, Muscarinic acetylcholine receptor M3; assay: The compound was evaluated for its ability to inhibit [3H]NMS binding to Muscarinic acetylcholine receptor in submandibular salivary gland; assay type: tissue-based; summary of the method: as §1

T1 sequence (P08483 whole entry): as the sequence (P08483 whole entry, looked up, one chain of several) above

CC#CCCON=C1CC2CCC(C1)N2C
Ki [1]: 2.51 µM
Selectivity ratio [2]: 4.5
EC50 (Oryctolagus cuniculus): 9.8 µM
Selectivity ratio [3]: 3
Selectivity ratio [4]: 0.66
Ki [5]: 3.16 µM
EC50 (Rattus norvegicus): 7.8 µM

C#CC(C)ON=C1CCN(C)CC1 (configuration not stated)
Ki [1]: 79.4 µM
Selectivity ratio [2]: 2.2
EC50 (Oryctolagus cuniculus): 41 µM
Selectivity ratio [3]: 14
Selectivity ratio [4]: 6.3
Ki [5]: 12.6 µM
EC50 (Rattus norvegicus): 7.8 µM

CN1C2CCC1CC(=NO)C2
Ki [1]: 794 µM
Selectivity ratio [2]: 0.74
EC50 (Oryctolagus cuniculus): 320 µM
Selectivity ratio [3]: 1.4
Selectivity ratio [4]: 18
Ki [5]: 39.8 µM
EC50 (Rattus norvegicus): 53 µM

CN1CCC(=NO)CC1
Ki [1]: 3160 µM
Selectivity ratio [2]: 0.9
EC50 (Oryctolagus cuniculus): 78 µM
Selectivity ratio [3]: 7.6
Selectivity ratio [4]: 8.5
Ki [5]: 398 µM
EC50 (Rattus norvegicus): 43 µM

C#CCCCON=C1CCN(C)CC1
Ki [1]: 15.8 µM
Selectivity ratio [2]: 1.1
EC50 (Oryctolagus cuniculus): 13 µM
Selectivity ratio [3]: 1.7
Selectivity ratio [4]: 1.5
Ki [5]: 10 µM
EC50 (Rattus norvegicus): 9.3 µM

C#CCON=C1CC2CCC(C1)N2C
Selectivity ratio [2]: 4.2
EC50 (Oryctolagus cuniculus): 7.1 µM
Selectivity ratio [3]: 4.6
Selectivity ratio [4]: 1.1
Ki [5]: 6.31 µM and 25.1 µM
EC50 (Rattus norvegicus): 3.5 µM

CON=C1CC2CCC(C1)N2C
Ki [1]: 100 µM
Selectivity ratio [2]: 0.14
EC50 (Oryctolagus cuniculus): 11 µM
Selectivity ratio [3]: 0.1
Selectivity ratio [4]: 0.74
Ki [5]: 126 µM
EC50 (Rattus norvegicus): 11 µM

C#CCCON=C1CCN(C)CC1
Ki [1]: 39.8 µM
Selectivity ratio [2]: 6.2
EC50 (Oryctolagus cuniculus): 28 µM
Selectivity ratio [3]: 25
Selectivity ratio [4]: 3.7
Ki [5]: 10 µM
EC50 (Rattus norvegicus): 7.4 µM

O=C1CCCN1CC#CCN1CCCC1 [OXOTREMORINE]
Ki [1]: 0.398 µM
Selectivity ratio [2]: 0.32
Selectivity ratio [3]: 0.63
Selectivity ratio [4]: 2
Ki [5]: 0.2 µM
EC50 (Rattus norvegicus): 0.044 µM

CON=C1CCN(C)CC1
Ki [1]: 25.1 µM
Selectivity ratio [2]: 0.74
EC50 (Oryctolagus cuniculus): 260 µM
Selectivity ratio [3]: 0.51
Selectivity ratio [4]: 0.71
Ki [5]: 39.8 µM
EC50 (Rattus norvegicus): 13 µM

C#CC(C)ON=C1CC2CCC(C1)N2C (configuration not stated)
Ki [1]: 3.98 µM
Selectivity ratio [2]: 4.5
EC50 (Oryctolagus cuniculus): 26 µM
Selectivity ratio [3]: 0.46
Selectivity ratio [4]: 0.72
Ki [5]: 6.31 µM
EC50 (Rattus norvegicus): 6.9 µM

CC#CCON=C1CC2CCC(C1)N2C
Ki [1]: 15.8 µM
Ki [6]: 20 µM
Selectivity ratio [2]: 24
EC50 (Oryctolagus cuniculus): 4.8 µM
Selectivity ratio [3]: 27
Selectivity ratio [4]: 1.1
Ki [5]: 12.6 µM
EC50 (Rattus norvegicus): 3.4 µM

CC#CCON=C1CCN(C)CC1
Ki [1]: 126 µM
Selectivity ratio [2]: 2
EC50 (Oryctolagus cuniculus): 8.7 µM
Selectivity ratio [3]: 35
Selectivity ratio [4]: 17
Ki [5]: 7.94 µM
EC50 (Rattus norvegicus): 8.7 µM

CC#CCCON=C1CCN(C)CC1
Ki [1]: 39.8 µM
Selectivity ratio [2]: 7.5
Selectivity ratio [3]: 2
Selectivity ratio [4]: 0.27
Ki [5]: 15.8 µM
EC50 (Rattus norvegicus): 6.3 µM

CCC#CCON=C1CC2CCC(C1)N2C
Ki [1]: 3.16 µM
Ki [6]: 79.4 µM
Selectivity ratio [2]: 2.4
EC50 (Oryctolagus cuniculus): 3.5 µM
Selectivity ratio [3]: 0.56
Selectivity ratio [4]: 0.23
Ki [5]: 12.6 µM
EC50 (Rattus norvegicus): 1.3 µM

C#CCCON=C1CC2CCC(C1)N2C
Ki [1]: 10 µM
Selectivity ratio [2]: 19
EC50 (Oryctolagus cuniculus): 15 µM
Selectivity ratio [3]: 6.8
Selectivity ratio [4]: 0.34
Ki [5]: 31.6 µM
EC50 (Rattus norvegicus): 5.3 µM

CCC#CCON=C1CCN(C)CC1
Ki [1]: 20 µM
Selectivity ratio [2]: 4
EC50 (Oryctolagus cuniculus): 12 µM
Selectivity ratio [3]: 5.4
Selectivity ratio [4]: 1.4
Ki [5]: 15.8 µM
EC50 (Rattus norvegicus): 6.2 µM

C#CC(CC)ON=C1CC2CCC(C1)N2C (configuration not stated)
Ki [1]: 6.31 µM
Selectivity ratio [2]: 20
EC50 (Oryctolagus cuniculus): 41 µM
Selectivity ratio [3]: 22
Selectivity ratio [4]: 1.1
Ki [5]: 6.31 µM
EC50 (Rattus norvegicus): 5.5 µM

C[N+](C)(C)CC#CCOC(=O)Nc1cccc(Cl)c1
Selectivity ratio [2]: 1.4
EC50 (Oryctolagus cuniculus): 0.35 µM
Selectivity ratio [3]: 0.46
Selectivity ratio [4]: 0.33
Ki [5]: 6.31 µM
EC50 (Rattus norvegicus): 9.6 µM

C#CC(CC)ON=C1CCN(C)CC1 (configuration not stated)
Ki [1]: 10 µM
Selectivity ratio [2]: 1.8
EC50 (Oryctolagus cuniculus): 18 µM
Selectivity ratio [3]: 1.5
Selectivity ratio [4]: 0.85
Ki [5]: 10 µM
EC50 (Rattus norvegicus): 7.6 µM

C#CCC(C)ON=C1CC2CCC(C1)N2C (configuration not stated)
Ki [1]: 3.16 µM
Selectivity ratio [2]: 16
EC50 (Oryctolagus cuniculus): 23 µM
Selectivity ratio [3]: 29
Selectivity ratio [4]: 1.8
Ki [5]: 1.58 µM
EC50 (Rattus norvegicus): 5.4 µM

COC(=O)C1=CCCN(C)C1 [ARECOLINE]
EC50 (Rattus norvegicus): 1.6 µM

C#CCCCON=C1CC2CCC(C1)N2C
Ki [1]: 10 µM
Selectivity ratio [2]: 12
EC50 (Oryctolagus cuniculus): 6.5 µM
Selectivity ratio [3]: 16
Selectivity ratio [4]: 1.3
Ki [5]: 6.31 µM
EC50 (Rattus norvegicus): 5.9 µM

C#CCON=C1CCN(C)CC1
Ki [1]: 20 µM
Selectivity ratio [2]: 0.59
EC50 (Oryctolagus cuniculus): 11 µM
Selectivity ratio [3]: 0.42
Selectivity ratio [4]: 0.72
Ki [5]: 25.1 µM
EC50 (Rattus norvegicus): 6.8 µM

C#CCC(C)ON=C1CCN(C)CC1 (configuration not stated)
Ki [1]: 50.1 µM
Selectivity ratio [2]: 2.9
EC50 (Oryctolagus cuniculus): 25 µM
Selectivity ratio [3]: 15
Selectivity ratio [4]: 5.4
Ki [5]: 10 µM
EC50 (Rattus norvegicus): 5 µM

— ChEMBL document CHEMBL1131062, “Synthesis and pharmacological characterization of O-alkynyloximes of tropinone and N-methylpiperidinone as muscarinic agonists” (J Med Chem, 1998)
